Converted amounts (≈) assume the structure as drawn. The source made the active and inactive calls. The calls are words filed in the database; no cut-off is given here.
Legend:
Escherichia coli = test: Antibacterial activity against Escherichia coli ATCC 9637 after 16 hrs by microtiter broth dilution method; type: functional; conditions: W
Pseudomonas aeruginosa = test: Antibacterial activity against Pseudomonas aeruginosa ATCC BAA-427 after 16 hrs by microtiter broth dilution method; type: functional; conditions: ATCC BAA-427, 16 h
Staphylococcus aureus [1] = test: Antibacterial activity against Staphylococcus aureus ATCC 25923 after 16 hrs by microtiter broth dilution method; type: functional; conditions: ATCC 25923, 16 h
Staphylococcus aureus [2] = test: Antibacterial activity against methicillin-resistant Staphylococcus aureus ATCC 700699 after 16 hrs by microtiter broth dilution method; type: functional; conditions: ATCC 700699, 16 h
Staphylococcus aureus [3] = test: Antibacterial activity against […] Staphylococcus aureus ATCC 29213 after 16 hrs by microtiter broth dilution method; type: functional; conditions: ATCC 29213, 16 h
Staphylococcus aureus [4] = test: Antibacterial activity against methicillin/gentamicin-resistant Staphylococcus aureus ATCC 33592 after 16 hrs by microtiter broth dilution method; type: functional; conditions: ATCC 33592, 16 h
Klebsiella pneumoniae = test: Antibacterial activity against Klebsiella pneumoniae ATCC 27736 after 16 hrs by microtiter broth dilution method; type: functional; conditions: ATCC 27736, 16 h
Candida albicans = test: Antifungal activity against Candida albicans after 16 hrs by microtiter broth dilution method; type: functional
Cryptococcus neoformans = test: Antifungal activity against Cryptococcus neoformans after 16 hrs by microtiter broth dilution method; type: functional
Sporothrix schenckii = test: Antifungal activity against Sporothrix schenckii after 16 hrs by microtiter broth dilution method; type: functional
[5] = system: Trichophyton mentagrophytes; test: Antifungal activity against Trichophyton mentagrophytes after 16 hrs by microtiter broth dilution method; type: functional
Aspergillus fumigatus = test: Antifungal activity against Aspergillus fumigatus after 16 hrs by microtiter broth dilution method; type: functional
Candida parapsilosis = test: Antifungal activity against Candida parapsilosis ATCC 22019 after 16 hrs by microtiter broth dilution method; type: functional; conditions: Lodderomyces parapsilosis, ATCC 22019, 16 h
L929 [6] = test: Cytotoxicity against mouse L929 cells assessed as cell viability at <= MIC by MTT assay; type: cell-based
Procedure, shortened: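 Mouse fibroblast L929 cells were exposed to the compound. Viability was read by MTT conversion to blue formazan, measured at 550 nm.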

L929 [7] = test: Cytotoxicity against mouse L929 cells assessed as induction of morphological changes at 1 x MIC after 24 hrs by Giemsa staining-based phase contrast microscopic analysis; type: cell-based; conditions: l929, 24 h
Procedure, shortened: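 L929 fibroblasts were incubated with the compound for 24 h, then Giemsa-stained. Morphology was compared with untreated control cells under phase contrast microscopy for appearance, transparency and attachment to the well surface.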

Staphylococcus aureus [8] = test: Antibacterial activity against […] Staphylococcus aureus ATCC 29213 assessed as reduction in log10CFU at 1x MIC and 10x MIC measured at 24 hrs relative to control; type: functional
Procedure, shortened: (§1)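 Aliquots were taken at regular time points and plated for CFU counts. Reduction in log10 CFU was taken against a no-drug control.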

Staphylococcus aureus [9] = test: Antibacterial activity against […] Staphylococcus aureus ATCC 29213 assessed as reduction in log10CFU measured at 24 hrs; type: functional, organism-based; procedure, shortened: as §1
Staphylococcus aureus [10] = test: Antibacterial activity against […] Staphylococcus aureus ATCC 29213 in neutropenic BALB/C mouse septicemia model assessed as increase in mouse survival at 15 mg/kg, ip administered twice at 3 hrs interval; type: functional, organism-based
Staphylococcus aureus [11] = test: Antibacterial activity against […] Staphylococcus aureus ATCC 29213 in neutropenic BALB/C mouse septicemia model assessed as reduction in bacterial burden in spleen at 15 mg/kg, ip administered twice at 3 hrs interval measured after 24 hrs; type: functional, organism-based
Procedure, shortened: (§2)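 BALB/c mice were made neutropenic with cyclophosphamide (150 mg/kg) and then infected intraperitoneally with S. aureus ATCC 29213. From 3 h post-infection, compound was injected at 15 mg/kg twice, 3 h apart. At 24 h, spleen, kidney and liver were crushed and plated on TH plates for CFU. Data from three independent experiments were pooled; P by ANOVA on ranks.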

Staphylococcus aureus [12] = test: Antibacterial activity against […] Staphylococcus aureus ATCC 29213 in neutropenic BALB/C mouse septicemia model assessed as reduction in bacterial burden in liver at 15 mg/kg, ip administered twice at 3 hrs interval measured after 24 hrs; type: functional, organism-based; procedure, shortened: as §2
Staphylococcus aureus [13] = test: Antibacterial activity against […] Staphylococcus aureus ATCC 29213 in neutropenic BALB/C mouse septicemia model assessed as reduction in bacterial burden in kidney at 15 mg/kg, ip administered twice at 3 hrs interval measured after 24 hrs; type: functional, organism-based; procedure, shortened: as §2
[14] = Hemolytic activity in human RBC at 100 ug/ml after 1 hr; conditions: erythrocyte

Question: Which results are given for `COc1ccc(-c2csc(/N=C/c3cc(/C=C/C(=O)c4ccc(C)cc4)cc(C(C)(C)C)c3O)n2)cc1OC`?
Answer: MIC (Escherichia coli): > 92.5 µM; MIC (Pseudomonas aeruginosa): > 92.5 µM; MIC (Staphylococcus aureus [1]): 5.8 µM (≈ 3.14 µg/mL); MIC (Staphylococcus aureus [2]): 11.6 µM (≈ 6.27 µg/mL); MIC (Staphylococcus aureus [3]): 5.8 µM (≈ 3.14 µg/mL); MIC (Staphylococcus aureus [4]): 1.4 µM (≈ 0.757 µg/mL); MIC (Klebsiella pneumoniae): > 92.5 µM; MIC (Candida albicans): > 92.5 µM; MIC (Cryptococcus neoformans): > 92.5 µM; MIC (Sporothrix schenckii): > 92.5 µM; MIC [5]: > 92.5 µM; MIC (Aspergillus fumigatus): > 92.5 µM; MIC (Candida parapsilosis): > 92.5 µM; Activity (L929 [6]): Non-toxic; Activity (L929 [7]): Non-toxic; Activity (Staphylococcus aureus [8]): 10 log10CFU/ml; Activity (Staphylococcus aureus [9]): Dose-dependent effect; Activity (Staphylococcus aureus [10]): Active; Activity (Staphylococcus aureus [11]): Active; Activity (Staphylococcus aureus [12]): Active; Activity (Staphylococcus aureus [13]): inactive; Activity [14]: Non-toxic

Reference: ChEMBL document CHEMBL3608288, “Novel Chalcone-Thiazole Hybrids as Potent Inhibitors of Drug Resistant Staphylococcus aureus” (ACS Med Chem Lett, 2015)
